Test results published in PubChem BioAssay AID617 (SRMLSC, 2007).

Tested on: E. coli BW25113 ΔtolC growth inhibition, OD615
Assay: growth inhibitors of E. coli tolC mutant, dose response, strain BW25113 ΔtolC::kan (AID 617)
How it was run: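 Test system: E. coli BW25113 ΔtolC::kan bacteria / Buffer or medium: kanamycin-containing LB broth, 50 µg/mL / Compound: serial dilution series of compound / Incubation: bacterial growth with compound for 20 h, 37 °C / Measured by: OD615 / Read-out basis: growth-inhibition IC50 from four-parameter logistic curve, bounds set to 0% and 100%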

SMILES	IC50
COc1ccc(-c2[nH]ncc2-c2cnn(-c3ccccc3)c2)c(O)c1	12.5 µM
COc1cc(C2C(C(=O)c3ccc(C)o3)=C(O)C(=O)N2c2cc(C)on2)cc(Br)c1O (stereo not drawn)	24.7 µM
COc1ccc(Cn2c(=O)sc3ccccc32)cc1	61.7 µM
Cc1cc(/C=C(/C#N)c2cccc(F)c2)c(C)n1-c1cccnc1	10.9 µM
C=C(C)COc1ccc(-c2[nH]ncc2Oc2ccccc2OC)c(O)c1	5.72 µM
Cn1c(=O)n(Cc2ccccc2)c(=O)c2c1nc1n2CCCN1Cc1ccccc1	42.8 µM
CN(C)[C@@H]1C(=O)C(C(N)=O)=C(O)[C@@]2(O)C(=O)C3=C(O)c4c(O)ccc(Cl)c4[C@@H](O)[C@H]3C[C@@H]12	< 0.2 µM
COc1cccc(C(=O)Nc2nnc(-c3cccs3)o2)c1	3.87 µM
Cc1nnc(NC(=O)c2ccc(S(=O)(=O)N(C)Cc3ccccc3)cc2)o1	3.87 µM
Cn1c(=O)n(CCc2ccccc2)c(=O)c2c1nc1n2CCCN1CCc1ccccc1	10.5 µM
CC(C)OCCCNc1ncnc2c1[nH]c1ccccc12	5.88 µM
CC1(C)C(=O)OC(c2cc(Br)ccc2O)C(C)(C)C1=O (stereo not drawn)	15.4 µM
C=CCSc1n[nH]c(-c2ccc(OCCCC)cc2)n1	93.1 µM
CCCc1ccc(Oc2cn[nH]c2-c2ccc(O)cc2O)cc1	0.24 µM
C=C(C)COc1ccc(-c2n[nH]c(C)c2-c2ccccc2)c(O)c1	8.47 µM
O=C(Nc1ccc(Cl)c(Cl)c1)N1CCSC1c1ccco1 (stereo not drawn)	5.12 µM
C=CCc1c(C)nc(SCc2nc3ccccc3c(=O)[nH]2)[nH]c1=O	6.54 µM
COc1ccccc1-c1nnc2sc(COc3ccc(Cl)cc3)nn12	16.4 µM
Cc1ccc(OCc2nc(C#N)c(NCc3ccc4c(c3)OCO4)o2)cc1	6.03 µM
CCOC(=O)c1nnn(-c2nonc2-n2cccc2)c1CN1CCC(C)CC1	23.4 µM
Cc1cccc(N2CCN(C(=O)C34CC5CC(CC(C5)C3)C4)CC2)c1C	19.6 µM
N#Cc1c(N)oc(-c2ccc3c(c2)OCO3)c1-c1ccc2c(c1)OCO2	49.9 µM

SMILES	IC50
COc1ccc(-c2csc(NCc3ccco3)n2)cc1C	23.2 µM
Cc1ccccc1-c1nc(CS(=O)(=O)CC(=O)N2CCc3ccccc3C2)c(C)o1	31.7 µM
CC(C)N(Cc1nc(-c2ccc(Cl)cc2)no1)C(=O)CCC1CCCC1	15.5 µM
Cc1ccc(NC(=O)CSC2=C(C#N)C(c3ccco3)C3=C(CC(C)(C)CC3=O)N2)cc1 (stereo not drawn)	8.92 µM
COc1cc(NS(=O)(=O)c2ccc(OC)c(C)c2C)c(OC)cc1Cl	16.8 µM
Cc1ccc(Cl)cc1N1CCN(C(=O)CCS(=O)(=O)c2cccc3nonc23)CC1	44 µM
CCCCCCn1c(N2CCN(c3ccccc3)CC2)nc2c1c(=O)n(C)c(=O)n2C	10.1 µM
Cc1cc(C2N=C(N)Nc3nc4ccccc4n32)c(C)n1-c1ccccc1Cl (stereo not drawn)	6.74 µM
COc1ccc(C(=O)Nn2cnc3scc(-c4cccs4)c3c2=O)c(O)c1	3.24 µM
Clc1ccc2[nH]c3c(c2c1)CCc1cn[nH]c1-3	6.49 µM
Cc1cccc2cc(C(c3nnnn3CC3CCCO3)N3CCc4ccccc4C3)c(=O)[nH]c12 (stereo not drawn)	35.4 µM
Cc1ccc2nc(NC(=O)CNS(=O)(=O)c3ccc(Br)s3)sc2c1	47.7 µM
Cc1cccc(Nc2nc(NCc3ccco3)nc(N3CCOCC3)n2)c1	10.1 µM
CC(C)c1ccc(Nc2nc(NCc3ccco3)nc(N3CCOCC3)n2)cc1	17.5 µM
C=C(C)COc1ccc(-c2[nH]ncc2Oc2cccc(OC)c2)c(O)c1	6 µM
CCNc1nc(NC(C)C)nc(N(C#N)Cc2ccccc2)n1	18.1 µM
Cc1nn(-c2ccc(F)cc2)c2sc(C(=O)N3CCCCCC3)cc12	20.2 µM
Cc1cccc(-c2nc(CS(=O)CC(=O)NCCCSC3CCCCC3)c(C)o2)c1 (stereo not drawn)	10.1 µM
CCN1C(=O)CSC1=NC1C2CC3CC(C2)CC1C3 (stereo not drawn)	33.5 µM
COCCCN1C(=O)c2[nH]nc(-c3ccccc3O)c2C1c1ccc(Cl)cc1 (stereo not drawn)	5.96 µM
COC(=O)c1ccsc1NC(=O)CN1CCN(c2ccc(F)cc2)CC1	18.5 µM
O=C(COc1ccccc1)Nc1nnc(-c2ccc(Cl)s2)o1	1.86 µM

SMILES	IC50
CCOC(=O)c1cccc(NC(=O)Nc2cc(OC)ccc2OC)c1	20.5 µM
COC(=O)C1=C(N)Oc2cc(C)n(Cc3ccco3)c(=O)c2C1c1cccc(Cl)c1 (stereo not drawn)	26.5 µM
CCCN(CCC)c1nc(NC2CCN(C(=O)OCC)CC2)nc(OC)n1	12.4 µM
Cc1ccc(C)c(N2CCN(C(=O)c3cc4sccc4n3C)CC2)c1	15.1 µM
CCn1c(=O)c(C(=O)Nn2c(C)nc3ccccc3c2=O)c(O)c2ccccc21	3.26 µM
CCOC(=O)c1cc2cc(-c3c(C(=O)OCC)oc4cc(O)cc(O)c4c3=O)ccc2o1	7.59 µM
FC(F)(F)c1cccc(N2CCN(c3nnnn3-c3ccccc3)CC2)c1	20.8 µM
O=C(Cc1ccccc1)Nc1ccccc1N1CCN(c2ccccc2)CC1	64.5 µM
CCOc1cc(/C=C(/C#N)c2ccc(F)cc2)ccc1OCc1ccc(C(=O)O)o1	4.4 µM
CCOC(=O)c1ccc(Oc2nc(NC(C)(C)C)nc(N(C)C)n2)cc1	14.9 µM
Oc1c(CN2CCc3ccccc3C2)cc(Cl)c2cccnc12	8.71 µM
O=C(Nc1nc2n(n1)C(c1ccc(Cl)cc1)CC(c1ccc(Cl)cc1)N2)c1ccco1 (stereo not drawn)	4.7 µM
CCc1cc(/C(Cc2ccc3ccccc3n2)=N\O)c(O)cc1O	8.41 µM
CCOC(=O)Cc1c(C)nc2c(-c3ccc(Cl)cc3)c[nH]n2c1=O	2.11 µM
CCn1c(Cn2nnc(-c3ccccc3)n2)nnc1SCc1ccc(Cl)c(Cl)c1	7.77 µM
Cc1cc(NS(=O)(=O)c2ccc(NC(=O)COc3ccccc3C(C)C)cc2)no1	16.5 µM
CCOC(=O)c1cc(C)n(S(=O)(=O)c2ccc(C)cc2)c1C	12.4 µM
CCOC(=O)c1c(-c2ccccc2)nnn1-c1nc(OCC)nc(N2CCCCC2)n1	20.7 µM
COc1nnc(-c2ccc(N3CCCCC3)c(N)c2)c2ccccc12	11.9 µM
CCOC(=O)C1=C(C)NC(SCC(=O)Nc2cc(C)on2)=C(C#N)C1c1cccs1 (stereo not drawn)	11 µM
CCOc1ccc(C(=O)C2CCN(CC(=O)Nc3ccccc3N3CCOCC3)CC2)cc1	15.6 µM
CCCc1nc(SCC(=O)N2CCC(Cc3ccccc3)CC2)c2c(=O)n(C)c(=O)n(C)c2n1	11.2 µM

SMILES	IC50
COc1ccc(-c2[nH]ncc2Oc2ccccc2OC)c(O)c1	10.5 µM
O=S(=O)(c1ccccc1)N1CCN(Cc2ccccc2C(F)(F)F)CC1	16.8 µM
COc1ccc(-c2cnc(SCC(=O)Nc3ccc4c(c3)OCO4)n2Cc2ccco2)cc1	11.1 µM
NC1C2CN(c3nc4c(cc3F)c(=O)c(C(=O)O)cn4-c3ccc(F)cc3F)CC12 (stereo not drawn)	< 0.2 µM
Cc1oc2c(CN3CCCC3)c(O)ccc2c(=O)c1-c1ccc(Br)cc1	25.5 µM
COc1ccc(C(C(O)C(=O)c2c[nH]c3ccccc23)N2CCN(c3ccc(OC)cc3)CC2)cc1 (stereo not drawn)	11.3 µM
Cc1cc(N2C3CCC2CC(O)(c2ccc(F)cc2)C3)nc(-c2ccccc2)n1 (stereo not drawn)	7.11 µM
Cc1cc(NC(=O)Cn2nnc3sc4c(c3c2=O)CCC(C(C)(C)C)C4)no1 (stereo not drawn)	7.77 µM
CN(C)S(=O)(=O)N(Cc1ccc(Br)cc1)c1ccccc1	12.9 µM
O=C(CSc1ncn(-c2ccccc2)n1)Nc1nc2c(s1)CCCC2	16.9 µM
CCOC(=O)c1c(NC(=O)C(F)(OC)C(F)(F)F)sc(C(=O)N2CCCCC2)c1C (stereo not drawn)	24.6 µM
N#Cc1nc(-c2ccc(OCc3ccccc3)cc2)oc1NCCCN1CCOCC1	25.9 µM
O=C(CSc1nc2nc(-c3cccs3)cc(C(F)(F)F)c2c(=O)[nH]1)NCc1ccco1	5.53 µM
CC(C)c1ccc(OCc2nc(-c3ccccn3)no2)c(Br)c1	14.9 µM
COC(=O)C1=C(C)N(C)C(C)=C(C(=O)OC)C1c1ccc(F)c(Br)c1	20 µM
Cc1ccccc1CSc1nc2n(n1)C(c1cccs1)C1=C(CCCC1=O)N2 (stereo not drawn)	8.42 µM
O=C(O)c1cc(Cl)c2ccccc2c1O	10.1 µM
CC(C)c1nc(N2CCOCC2)c(C#N)c2c1CCCC2	18 µM
CCOC(=O)c1ccccc1NC(=O)C(C)Oc1ccccc1 (stereo not drawn)	30.3 µM
COc1ccc(/C(O)=C2\C(=O)C(=O)N(CC3CCCO3)C2c2cc(OC)ccc2OC)cc1 (stereo not drawn)	11.8 µM
CCCOc1ccccc1NC(=O)c1c(-c2ccccc2)noc1C	15.1 µM
O=C(c1ccc(COc2ccc(Cl)cc2)o1)N1CCN(Cc2ccc3c(c2)OCO3)CC1	5.35 µM

SMILES	IC50
O=C1c2ccccc2C(=O)N1CCC(c1ccc(F)cc1)c1ccco1 (stereo not drawn)	13.4 µM
Cc1cc(OCCCC(=O)N2CCCCC2)cc(C)c1Cl	28.2 µM
CN1CCN(CC(=O)N2CCn3c4c(c5cc(C6CCCCC6)ccc53)CCCC42)CC1 (stereo not drawn)	66.7 µM
CCOC(=O)N1CCN(C(=O)COc2ccc(S(=O)(=O)Nc3ccc(OCC)cc3)cc2)CC1	2 µM
CCOC(=O)Cc1csc(NC(=O)c2ccc(S(=O)(=O)N3CCCCC3)cc2)n1	91.3 µM
N#Cc1c(NC(=O)CSc2n[nH]c(Cc3ccccc3)n2)oc(-c2ccccc2)c1-c1ccccc1	7.4 µM
Cc1cc(N2CCCCCC2)nc(-c2ccccc2O)n1	13.6 µM
COc1cc(NS(=O)(=O)c2ccc(NC(=O)COc3ccccc3Cl)cc2)nc(OC)n1	24.6 µM
CCC(C(=O)Nc1ccccc1OC)n1c(C(=O)OC)cc2ccsc21 (stereo not drawn)	10.9 µM
COc1cccc(-c2nnc(NC(=O)c3ccc(S(=O)(=O)N4CCOCC4)cc3)o2)c1	0.99 µM
Brc1ccc(CSc2nnc(-c3cnccn3)n2Cc2ccco2)cc1	63.4 µM
c1csc(-c2noc(COc3ccc4c(c3)CCCC4)n2)c1	18.4 µM
COc1cc(S(=O)(=O)N2CCC(O)(c3cccc(C(F)(F)F)c3)CC2)ccc1-n1cnnn1	11.1 µM
O=C(Cc1ccccc1F)Nc1nc(-c2cccs2)cs1	6.95 µM
c1ccc(CSc2nnc(-c3ccco3)n2Cc2ccccc2)cc1	13.8 µM
c1ccc(-c2noc(-c3cccc4ccccc34)n2)cc1	101 µM
CCCCn1nc(NC(=O)c2cccs2)c2cc3ccccc3nc21	8.28 µM
Cc1onc(-c2ccccc2)c1C(=O)Nc1nnc(N(C)Cc2ccccc2)s1	23.9 µM
c1ccc(-c2oc3ncnc(NCCN4CCOCC4)c3c2-c2ccccc2)cc1	11.8 µM
CCC(C)(C)n1nnnc1CN(Cc1ccc(Cl)cc1)Cc1ccco1	12.6 µM
